Measurements taken from ChEMBL document CHEMBL2029249, “N-Methyl-3-(tetrahydro-2H-pyran-4-yl)-2,3,4,9-tetrahydro-1H-carbazole-6-carboxamides as a novel class of cannabinoid receptors agonists with low CNS penetration” (Bioorg Med Chem Lett, 2012).
Values after ≈ are worked out from the molar mass of the structure shown.

Tests used:
[1] = Intrinsic clearance in human liver microsomes at 1 uM in presence of NADPH; assay type: ADME, Microsome; conditions: read-out: CLH
Cannabinoid receptor 1 [2] = target: T1, Cannabinoid receptor 1 (Homo sapiens, UniProt P21554); assay: Agonist activity at human CB1 receptor expressed in HEK293 cells assessed as [35S]GTPgamma binding relative to WIN55212-2; assay type: functional, cell-based
T1 sequence (P21554 whole entry): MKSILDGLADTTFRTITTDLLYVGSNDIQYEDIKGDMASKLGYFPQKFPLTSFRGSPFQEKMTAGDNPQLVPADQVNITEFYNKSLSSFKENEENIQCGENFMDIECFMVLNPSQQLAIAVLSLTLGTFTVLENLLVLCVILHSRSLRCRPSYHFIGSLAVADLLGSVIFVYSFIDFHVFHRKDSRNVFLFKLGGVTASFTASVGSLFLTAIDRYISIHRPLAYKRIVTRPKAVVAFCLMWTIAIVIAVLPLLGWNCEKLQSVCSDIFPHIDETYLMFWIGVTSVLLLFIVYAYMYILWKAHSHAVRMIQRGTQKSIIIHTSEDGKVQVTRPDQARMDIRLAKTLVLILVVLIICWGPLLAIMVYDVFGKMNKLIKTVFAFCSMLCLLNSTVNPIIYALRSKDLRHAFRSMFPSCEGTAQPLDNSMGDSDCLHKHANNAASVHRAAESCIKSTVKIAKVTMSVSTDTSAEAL
Summary of the method: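 GTPγ35S binding on membranes from HEK293 EBNA cells stably transfected with cloned human CB1; Emax relative to WIN55,212-2 as reference agonist; means of at least three measurements.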

[3] = Ratio of drug level in brain to plasma in rat by microdialysis assay
Cannabinoid receptor 1 [4] = target: T1, Cannabinoid receptor 1; assay: Agonist activity at human CB1 receptor expressed in HEK293 cells assessed as [35S]GTPgamma binding; assay type: functional, cell-based
[5] = Thermodynamic solubility of the compound at pH 7.4; conditions: buffer
[6] = Apparent permeability from apical to basal side of human Caco2 cells at 10 uM; conditions: Caco-2
Cannabinoid receptor 1 [7] = target: T1, Cannabinoid receptor 1; assay: Displacement of [3H]CP55940 from human CB1 receptor expressed in HEK293 cells; assay type: cell-based
Plasma [8] = assay: Plasma concentration in rat carrageenan inflammatory pain model at 100 umol/kg, sc; assay type: ADME, cell-free
Summary of the method: (§1)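 Rats in carrageenan inflammatory pain model dosed sc at 10, 30 or 100 µmol/kg; total plasma and brain levels by protein precipitation with ACN (brain homogenised first), centrifugation 9000g, 30 min, 4 °C, then reversed-phase LC-electrospray MS/MS against a serial-dilution calibration curve.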

[9] = Clearance in Sprague-Dawley rat at 2 umol/kg, iv; assay type: ADME, organism-based; conditions: in vivo
Cytochrome P450 1A2 = target: T2, Cytochrome P450 1A2 (Homo sapiens, UniProt P05177); assay: Inhibition of CYP1A2 in human liver microsomes; assay type: ADME, Microsome
T2 sequence (P05177 whole entry): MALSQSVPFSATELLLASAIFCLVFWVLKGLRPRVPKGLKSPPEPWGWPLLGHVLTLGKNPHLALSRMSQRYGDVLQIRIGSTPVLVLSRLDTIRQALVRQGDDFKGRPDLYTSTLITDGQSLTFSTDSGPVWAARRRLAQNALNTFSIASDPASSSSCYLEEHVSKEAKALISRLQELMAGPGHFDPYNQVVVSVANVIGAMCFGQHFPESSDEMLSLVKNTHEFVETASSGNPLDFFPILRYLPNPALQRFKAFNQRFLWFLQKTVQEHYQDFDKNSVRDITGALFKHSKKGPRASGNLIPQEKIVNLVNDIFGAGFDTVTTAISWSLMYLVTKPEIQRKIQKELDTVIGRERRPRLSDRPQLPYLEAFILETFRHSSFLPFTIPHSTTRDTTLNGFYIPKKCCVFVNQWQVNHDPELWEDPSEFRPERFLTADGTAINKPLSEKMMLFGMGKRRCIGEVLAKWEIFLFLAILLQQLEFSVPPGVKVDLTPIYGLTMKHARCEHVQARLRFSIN

[10] = Cmax in Sprague-Dawley rat at 9 umol/kg, po; assay type: ADME, organism-based; set-up: dose 9 umol/kg, route oral; conditions: in vivo
[11] = Volume of distribution at steady state in Sprague-Dawley rat at 2 umol/kg, iv; assay type: ADME, organism-based; conditions: in vivo, read-out: Vdss
Cannabinoid receptor 2 = Cannabinoid receptor 2 (Homo sapiens, UniProt P34972); assay: Binding affinity to human CB2 receptor
Cannabinoid receptor 2, sequence (P34972 whole entry): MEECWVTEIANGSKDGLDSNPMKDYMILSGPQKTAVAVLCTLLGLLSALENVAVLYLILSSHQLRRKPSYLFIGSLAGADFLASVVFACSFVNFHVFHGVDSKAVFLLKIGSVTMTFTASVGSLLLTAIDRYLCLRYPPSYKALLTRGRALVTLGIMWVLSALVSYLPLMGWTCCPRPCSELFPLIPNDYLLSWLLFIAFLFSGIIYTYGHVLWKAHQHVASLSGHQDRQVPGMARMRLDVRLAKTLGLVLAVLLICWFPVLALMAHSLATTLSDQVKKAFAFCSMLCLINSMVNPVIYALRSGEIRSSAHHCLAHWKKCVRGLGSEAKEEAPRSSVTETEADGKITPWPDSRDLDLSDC

Cytochrome P450 2C9 = Cytochrome P450 2C9 (Homo sapiens, UniProt P11712); assay: Inhibition of CYP2C9 in human liver microsomes; assay type: ADME, Microsome
Cytochrome P450 2C9, sequence (P11712 whole entry): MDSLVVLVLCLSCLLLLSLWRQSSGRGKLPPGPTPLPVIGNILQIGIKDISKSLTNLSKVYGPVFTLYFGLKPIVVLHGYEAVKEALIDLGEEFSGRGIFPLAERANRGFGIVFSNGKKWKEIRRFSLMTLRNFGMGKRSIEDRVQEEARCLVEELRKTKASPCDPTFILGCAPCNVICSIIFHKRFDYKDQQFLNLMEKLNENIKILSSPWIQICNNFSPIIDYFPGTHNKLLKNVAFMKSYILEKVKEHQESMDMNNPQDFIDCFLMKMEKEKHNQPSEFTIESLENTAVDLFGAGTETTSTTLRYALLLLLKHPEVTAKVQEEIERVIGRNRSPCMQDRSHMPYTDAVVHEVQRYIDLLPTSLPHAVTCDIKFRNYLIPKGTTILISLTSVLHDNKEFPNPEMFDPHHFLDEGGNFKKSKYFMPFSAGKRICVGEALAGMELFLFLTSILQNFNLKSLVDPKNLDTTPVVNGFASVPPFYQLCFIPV

Cytochrome P450 3A4 = Cytochrome P450 3A4 (Homo sapiens, UniProt P08684); assay: Inhibition of CYP3A4 in human liver microsomes; assay type: ADME, Microsome
Cytochrome P450 3A4, sequence (P08684 whole entry): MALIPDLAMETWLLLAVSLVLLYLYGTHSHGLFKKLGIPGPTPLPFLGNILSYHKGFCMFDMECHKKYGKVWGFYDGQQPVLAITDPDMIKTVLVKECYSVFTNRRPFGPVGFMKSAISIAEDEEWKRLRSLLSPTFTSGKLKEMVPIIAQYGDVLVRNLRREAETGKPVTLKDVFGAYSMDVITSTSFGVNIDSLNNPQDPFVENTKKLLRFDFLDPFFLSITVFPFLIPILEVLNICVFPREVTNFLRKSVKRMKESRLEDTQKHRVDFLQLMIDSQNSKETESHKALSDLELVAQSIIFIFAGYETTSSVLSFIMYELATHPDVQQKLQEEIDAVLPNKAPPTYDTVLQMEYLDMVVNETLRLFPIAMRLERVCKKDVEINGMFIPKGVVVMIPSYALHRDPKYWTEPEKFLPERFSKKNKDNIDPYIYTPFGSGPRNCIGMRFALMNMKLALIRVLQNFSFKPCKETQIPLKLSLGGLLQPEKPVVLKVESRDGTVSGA

[12] = Intrinsic clearance in rat liver microsomes; assay type: ADME, Microsome; conditions: read-out: CLH
Summary of the method: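 Rat liver microsomes; intrinsic clearance expressed per mg microsomal protein.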

Rattus norvegicus = assay: Analgesic activity in sc dosed rat assessed as reversal of carrageenan-induced heat hyperalgesia; assay type: functional, organism-based
Summary of the method: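 Rat carrageenan inflammatory pain model; reversal of heat hyperalgesia after subcutaneous dosing at 10, 30 and 100 µmol/kg.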

Cytochrome P450 2C19 = Cytochrome P450 2C19 (Homo sapiens, UniProt P33261); assay: Inhibition of CYP2C19 in human liver microsomes; assay type: ADME, Microsome
Cytochrome P450 2C19, sequence (P33261 whole entry, canonical isoform): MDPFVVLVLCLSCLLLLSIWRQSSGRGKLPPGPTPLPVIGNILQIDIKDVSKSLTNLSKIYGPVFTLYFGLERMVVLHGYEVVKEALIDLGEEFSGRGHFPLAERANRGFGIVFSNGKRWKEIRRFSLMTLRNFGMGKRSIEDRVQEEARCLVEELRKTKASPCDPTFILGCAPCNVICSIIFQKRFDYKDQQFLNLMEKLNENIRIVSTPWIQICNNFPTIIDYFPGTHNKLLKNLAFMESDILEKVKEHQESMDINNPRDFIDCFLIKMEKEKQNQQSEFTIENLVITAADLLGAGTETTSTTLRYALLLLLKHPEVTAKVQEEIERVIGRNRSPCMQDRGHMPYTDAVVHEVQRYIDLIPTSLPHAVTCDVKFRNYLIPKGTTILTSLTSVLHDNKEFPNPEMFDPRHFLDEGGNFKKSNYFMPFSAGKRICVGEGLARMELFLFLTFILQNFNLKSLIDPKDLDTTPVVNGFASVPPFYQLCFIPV
Summary of the method: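 IC50 determined in human liver microsomes as part of a five-isoform panel (CYP1A2, CYP2C9, CYP2C19, CYP2D6, CYP3A4) to assess drug-interaction potential.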

Brain = assay: Drug uptake in carrageenan inflammatory pain model of rat brain at 10 to 100 umol/kg, sc; assay type: ADME, organism-based; conditions: in vivo; summary of the method: as §1
Cytochrome P450 2D6 = Cytochrome P450 2D6 (Homo sapiens, UniProt P10635); assay: Inhibition of CYP2D6 in human liver microsomes; assay type: ADME, Microsome
Cytochrome P450 2D6, sequence (P10635 whole entry): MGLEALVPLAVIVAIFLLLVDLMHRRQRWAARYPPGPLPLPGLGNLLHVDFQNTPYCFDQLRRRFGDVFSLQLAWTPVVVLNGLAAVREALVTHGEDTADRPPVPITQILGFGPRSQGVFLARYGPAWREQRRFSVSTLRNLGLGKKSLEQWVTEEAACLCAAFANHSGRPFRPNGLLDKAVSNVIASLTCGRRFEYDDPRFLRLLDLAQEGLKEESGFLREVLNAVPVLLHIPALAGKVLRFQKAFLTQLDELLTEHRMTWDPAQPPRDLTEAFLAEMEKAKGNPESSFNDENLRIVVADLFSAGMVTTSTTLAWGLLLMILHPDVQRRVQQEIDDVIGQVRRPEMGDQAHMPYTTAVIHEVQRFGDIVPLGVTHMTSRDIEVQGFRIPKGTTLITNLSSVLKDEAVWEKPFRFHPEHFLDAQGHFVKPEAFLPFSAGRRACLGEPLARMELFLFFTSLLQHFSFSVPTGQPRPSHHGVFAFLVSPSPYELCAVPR

[13] = Plasma protein binding in Sprague-Dawley rat; assay type: ADME, cell-free; conditions: read-out: PPB (converted)
[14] = Terminal half life in Sprague-Dawley rat at 2 umol/kg, iv; assay type: ADME, organism-based; conditions: in vivo, read-out: beta t1/2 (converted)
[15] = Oral bioavailability in Sprague-Dawley rat at 9 umol/kg; assay type: ADME, organism-based; conditions: in vivo
Plasma [16] = assay: Plasma concentration in rat carrageenan inflammatory pain model at 10 umol/kg, sc; assay type: ADME, cell-free; summary of the method: as §1
Plasma [17] = assay: Plasma concentration in rat carrageenan inflammatory pain model at 30 umol/kg, sc; assay type: ADME, cell-free; summary of the method: as §1
[18] = Tmax in Sprague-Dawley rat at 9 umol/kg, po; assay type: ADME, organism-based; conditions: in vivo
[19] = target: Voltage-gated inwardly rectifying potassium channel KCNH2 (Homo sapiens, UniProt Q12809)
Voltage-gated inwardly rectifying potassium channel KCNH2, sequence (Q12809 whole entry): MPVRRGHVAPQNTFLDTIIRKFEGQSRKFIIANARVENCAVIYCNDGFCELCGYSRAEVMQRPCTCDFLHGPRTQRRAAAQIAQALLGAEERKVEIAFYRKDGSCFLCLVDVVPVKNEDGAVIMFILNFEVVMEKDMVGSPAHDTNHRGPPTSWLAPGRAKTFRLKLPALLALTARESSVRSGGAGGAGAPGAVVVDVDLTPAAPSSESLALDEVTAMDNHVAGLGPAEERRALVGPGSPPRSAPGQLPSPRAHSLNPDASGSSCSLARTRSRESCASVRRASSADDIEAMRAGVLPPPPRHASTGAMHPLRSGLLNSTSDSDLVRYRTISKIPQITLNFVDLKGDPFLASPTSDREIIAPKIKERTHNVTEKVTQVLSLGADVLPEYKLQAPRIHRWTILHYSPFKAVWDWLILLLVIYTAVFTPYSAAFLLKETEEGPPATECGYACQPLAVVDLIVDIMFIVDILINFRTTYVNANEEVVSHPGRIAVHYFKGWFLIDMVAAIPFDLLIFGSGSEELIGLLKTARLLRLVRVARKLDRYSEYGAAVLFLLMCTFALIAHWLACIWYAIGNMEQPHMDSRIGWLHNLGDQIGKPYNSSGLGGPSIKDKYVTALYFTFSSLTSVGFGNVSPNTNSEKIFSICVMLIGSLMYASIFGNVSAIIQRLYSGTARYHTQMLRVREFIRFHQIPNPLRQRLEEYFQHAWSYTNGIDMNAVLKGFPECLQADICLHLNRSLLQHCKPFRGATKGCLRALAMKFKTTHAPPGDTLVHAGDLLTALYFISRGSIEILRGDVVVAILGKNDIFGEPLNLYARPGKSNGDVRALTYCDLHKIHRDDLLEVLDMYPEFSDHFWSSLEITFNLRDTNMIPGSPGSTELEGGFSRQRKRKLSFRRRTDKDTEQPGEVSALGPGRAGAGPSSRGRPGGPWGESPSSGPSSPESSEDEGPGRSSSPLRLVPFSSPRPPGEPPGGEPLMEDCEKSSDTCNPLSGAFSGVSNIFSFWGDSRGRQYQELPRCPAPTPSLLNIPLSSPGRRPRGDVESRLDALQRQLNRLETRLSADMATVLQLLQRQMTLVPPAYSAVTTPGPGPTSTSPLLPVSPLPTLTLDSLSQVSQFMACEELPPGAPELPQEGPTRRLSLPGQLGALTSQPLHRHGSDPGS

| SMILES | microsomal CLint at 1 µM [1] [µL/min/mg] | Emax (Cannabinoid receptor 1 [2]) [%] | Kp [3] | EC50 (Cannabinoid receptor 1 [4]) [nM] | solubility thermodynamic [5] [µM] | Papp A→B at 10 µM [6] [×10⁻⁶ cm/s] | Ki (Cannabinoid receptor 1 [7]) [nM] | other results |
| --- | --- | --- | --- | --- | --- | --- | --- | --- |
| CCN(CC(=O)NCCF)C(=O)c1ccc2c(c1)c1c(n2C)CC[C@@H](C2CCOCC2)C1 | 33 | 107 | 0.068 | 9.8 | 71 (≈ 31.5 µg/mL) | – | – | – |
| CCN(CC(=O)NC1CC1)C(=O)c1ccc2c(c1)c1c(n2C)CC[C@@H](C2CCOCC2)C1 | 36 | 106 | 0.09 | 1.9 | 30 (≈ 13.1 µg/mL) | 23 | 4.2 | – |
| CNC(=O)CCCN(C)C(=O)c1ccc2c(c1)c1c(n2C)CC[C@@H](C2CCOCC2)C1 | 26 | 116 | 0.02 | 51.4 | 1120 (≈ 478 µg/mL) | 12 | 29.3 | concentration (Plasma [8]): 50.7 µM; clearance [9]: 2.8 mL/min/kg; INH (Cytochrome P450 1A2): > 20 µM; Cmax [10]: 6.3 µM; Vd [11]: 0.3 L/kg; Ki (Cannabinoid receptor 2): 15.5 nM; IC50 (Cytochrome P450 2C9): 7000 nM; INH (Cytochrome P450 3A4): > 20 µM; microsomal CLint [12]: 61 µL/min/mg; Activity (Rattus norvegicus): Dose-dependent effect; INH (Cytochrome P450 2C19): > 20 µM; Drug uptake (Brain): Not Active; INH (Cytochrome P450 2D6): > 20 µM; fraction unbound [13]: 0.021; half-life [14]: 2.4 h; bioavailability [15]: 100%; concentration (Plasma [16]): 6.9 µM; concentration (Plasma [17]): 9.1 µM; Tmax [18]: 2.2 h |
| CN(CC(=O)NC1CC1)C(=O)c1ccc2c(c1)c1c(n2C)CC[C@H](C2CCOCC2)C1 | 38 | 111 | – | 446 | 63 (≈ 26.7 µg/mL) | – | 177 | Ki (Cannabinoid receptor 2): 49.1 nM |
| CN(CCCC(=O)NCCO)C(=O)c1ccc2c(c1)c1c(n2C)CC[C@@H](C2CCOCC2)C1 | 17 | 120 | – | – | 2490 (≈ 1130 µg/mL) | – | – | – |
| CNC(=O)CC[C@@H](CO)N(C)C(=O)c1ccc2c(c1)c1c(n2C)CC[C@@H](C2CCOCC2)C1 | 15 | 124 | < 0.02 | – | > 3000 | 0.15 | – | IC50 [19]: > 33000 nM |
| CCCCCOc1ccc(C(=O)c2cccc3ccccc23)c2ccccc12 | – | 112 | 0.29 | – | – | – | – | – |
| CN(CCCC(=O)NC1CC1)C(=O)c1ccc2c(c1)c1c(n2C)CCC(C2CCOCC2)C1 (stereo not drawn) | 73 | 113 | – | – | 444 (≈ 201 µg/mL) | – | – | – |
| Cn1c2c(c3cc(C(=O)NCCCC(=O)NC4CC4)ccc31)CC(C1CCOCC1)CC2 (stereo not drawn) | 47 | – | – | – | 1 (≈ 0.438 µg/mL) | – | – | IC50 [19]: > 31000 nM |
| CN(CC(=O)NC1CC1)C(=O)c1ccc2c(c1)c1c(n2C)CC[C@@H](C2CCOCC2)C1 | 30 | 116 | 0.024 | 39.9 | 86 (≈ 36.4 µg/mL) | 27 | 24.5 | Ki (Cannabinoid receptor 2): 21.5 nM |
| CN(C(=O)c1ccc2c(c1)c1c(n2C)CC[C@@H](C2CCOCC2)C1)[C@H](CO)CCC(=O)NCCF | 27 | 118 | 0.025 | – | 1310 (≈ 639 µg/mL) | 0.11 | – | IC50 [19]: > 33000 nM |
| CN(CCCC(=O)NC1COC1)C(=O)c1ccc2c(c1)c1c(n2C)CC[C@@H](C2CCOCC2)C1 | 29 | 116 | 0.019 | 43.7 | 1670 (≈ 781 µg/mL) | – | – | – |
| CNC(=O)CCCN(C)C(=O)c1ccc2c(c1)c1c(n2C)CC[C@H](C2CCOCC2)C1 | 31 | – | – | – | 1070 (≈ 455 µg/mL) | – | 576 | – |
